B1: Osa-1-4 twister ribozyme (parent)
chain: CCGCCUAACACUGCCAAUGCCGGUCCCAAGCCCGGAUAAAAGUGGAGGGGGCGG

Variants of B1 are the subject of this data set. The data set is described as follows: self-cleavage, relative activity (ratio to wild type); higher = more cleavage; co-transcriptional. Summed up:
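Values are relative activity: the fraction cleaved, normalised to wild type. A doped DNA template for a 54-nucleotide twister ribozyme from Oryza sativa had 97 % wild-type base and 1 % of each other base at the 48 positions downstream of the cleavage site. The RNA was transcribed in vitro for 2 h at 37 °C so that it could cleave itself co-transcriptionally, then sequenced deeply, with cleavage status scored from the presence or absence of upstream sequence in reads.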
Consider CCGCCUAACACUGCCAAUGCGGGUCCCAGGCCCGGAUAAAAGUGGAGGGGGCGG [A29G C21G], for which the self-cleavage came out at 0.07.
As for CCGCCUAACACUGCCAAUGCUGGUCCCAGGCCCGGAUAAAAGUGGAGGGGGCGG [A29G C21U], the figure is 0.17.
On to CCGCCUAACACUGCCAAUGCAGGUCCCAGGCCCGGAUAAAAGUGGAGGGGGCGG [A29G C21A], for which the self-cleavage amounted to 0.1.
For the variant CCGCCUAACACUGCCAAUGCCGGUCCCAGGCCCGAAUAAAAGUGGAGGGGGCGG [A29G G35A], the self-cleavage came to 0.24.
Under CCGCCUAACACUGCCAAUGCCGGUCCCAGGCCCGCAUAAAAGUGGAGGGGGCGG [A29G G35C] stands 0.05; under CCGCCUAACACUGCCAAUGCCGGUCCCAGGCCCGUAUAAAAGUGGAGGGGGCGG [A29G G35U], 0.16.
Under CCGCCUAACACUGCCAAUGCCGGUCACAGGCCCGGAUAAAAGUGGAGGGGGCGG [A29G C26A] stands 0.04; under CCGCCUAACACUGCCAAUGCCGGUCGCAGGCCCGGAUAAAAGUGGAGGGGGCGG [A29G C26G], 0.1; under CCGCCUAACACUGCCAAUGCCGGUCUCAGGCCCGGAUAAAAGUGGAGGGGGCGG [A29G C26U], 0.08.
As for CCGCCUAACACUGCCAAUGCCGGUUCCAGGCCCGGAUAAAAGUGGAGGGGGCGG [A29G C25U], the figure is 0.08.
Consider CCGCCUAACACUGCCAAUGCCGGUACCAGGCCCGGAUAAAAGUGGAGGGGGCGG [A29G C25A], for which the self-cleavage was found to be 0.04.
Under CCGCCUAACACUGCCAAUGCCGGUGCCAGGCCCGGAUAAAAGUGGAGGGGGCGG [A29G C25G] stands 0.04; under CCGCCUAACACUGCCAAUGCCGGUCCUAGGCCCGGAUAAAAGUGGAGGGGGCGG [A29G C27U], 0.05; under CCGCCUAACACUGCCAAUGCCGGUCCAAGGCCCGGAUAAAAGUGGAGGGGGCGG [A29G C27A], 0.06.
As for CCGCCUAACACUGCCAAUGCCGGUCCGAGGCCCGGAUAAAAGUGGAGGGGGCGG [A29G C27G], the figure is 0.06; as for CCGCCUAACACUGCCAAUGCCGGUCCCAGGCUCGGAUAAAAGUGGAGGGGGCGG [A29G C32U], 0.06; as for CCGCCUAACACUGCCAAUGCCGGUCCCAGGCACGGAUAAAAGUGGAGGGGGCGG [A29G C32A], 0.04.
Regarding CCGCCUAACACUGCCAAUGCCGGUCCCAGGCGCGGAUAAAAGUGGAGGGGGCGG [A29G C32G], the self-cleavage came to 0.07.
Under CCGCCUAACACUGCCAAUGCCGGUCCCAGACCCGGAUAAAAGUGGAGGGGGCGG [A29G G30A] stands 0.05; under CCGCCUAACACUGCCAAUGCCGGUCCCAGCCCCGGAUAAAAGUGGAGGGGGCGG [A29G G30C], 0.03; under CCGCCUAACACUGCCAAUGCCGGUCCCAGUCCCGGAUAAAAGUGGAGGGGGCGG [A29G G30U], 0.04.
Under CCGCCUAACACUGCCAAUGCCGGUCCCAGGCCGGGAUAAAAGUGGAGGGGGCGG [A29G C33G] stands 0.15.
As to CCGCCUAACACUGCCAAUGCCGGUCCCAGGCCAGGAUAAAAGUGGAGGGGGCGG [A29G C33A], the self-cleavage stood at 0.05.
For the variant CCGCCUAACACUGCCAAUGCCGGUCCCAGGCCUGGAUAAAAGUGGAGGGGGCGG [A29G C33U], the self-cleavage was found to be 0.07.
On to CCGCCUAACACUGCCAAUUCCGGUCCCAGGCCCGGAUAAAAGUGGAGGGGGCGG [A29G G19U], for which the self-cleavage was 0.07.
As for CCGCCUAACACUGCCAAUACCGGUCCCAGGCCCGGAUAAAAGUGGAGGGGGCGG [A29G G19A], the figure is 0.08.
As for CCGCCUAACACUGCCAAUCCCGGUCCCAGGCCCGGAUAAAAGUGGAGGGGGCGG [A29G G19C], the self-cleavage worked out at 0.06.
CCGCCUAACACUGCCAAUGCCGGUCCCAGGCCCGGAUAAAAGUGGAGGGGGAGG [A29G C52A]: the self-cleavage worked out at 0.16.
With CCGCCUAACACUGCCAAUGCCGGUCCCAGGCCCGGAUAAAAGUGGAGGGGGGGG [A29G C52G], the self-cleavage worked out at 0.22.
As for CCGCCUAACACUGCCAAUGCCGGUCCCAGGCCCGGAUAAAAGUGGAGGGGGUGG [A29G C52U], the figure is 0.34; as for CCGCCUAACACUGCCAAUGCCGGUCCCAGGGCCGGAUAAAAGUGGAGGGGGCGG [A29G C31G], 0.05; as for CCGCCUAACACUGCCAAUGCCGGUCCCAGGACCGGAUAAAAGUGGAGGGGGCGG [A29G C31A], 0.02.
Under CCGCCUAACACUGCCAAUGCCGGUCCCAGGUCCGGAUAAAAGUGGAGGGGGCGG [A29G C31U] stands 0.12; under CCGCCUAACACUGCCAAUGCCGGUCCCAGGCCCGGAUAAAAGUAGAGGGGGCGG [A29G G44A], 0.07.
As for CCGCCUAACACUGCCAAUGCCGGUCCCAGGCCCGGAUAAAAAUGGAGGGGGCGG [A29G G42A], the figure is 0.06; as for CCGCCUAACACUGCCAAUGCCGGUCCCAGGCCCGGAUAAAACUGGAGGGGGCGG [A29G G42C], 0.06.
For CCGCCUAACACUGCCAAUGCCGGUCCCAGGCCCGGAUAAAAUUGGAGGGGGCGG [A29G G42U], the self-cleavage was 0.04.
CCGCCUAACACUGCCAAUGCCAGUCCCAGGCCCGGAUAAAAGUGGAGGGGGCGG [A29G G22A]: the self-cleavage was determined as 0.11.
Under CCGCCUAACACUGCCAAUGCCUGUCCCAGGCCCGGAUAAAAGUGGAGGGGGCGG [A29G G22U] stands 0.06; under CCGCCUAACACUGCCAAUGCCCGUCCCAGGCCCGGAUAAAAGUGGAGGGGGCGG [A29G G22C], 0.12.
Consider CCGCCUAACACUGCCAAUGCCGGUCCCAGGCCCCGAUAAAAGUGGAGGGGGCGG [A29G G34C], for which the self-cleavage is 0.06.
For CCGCCUAACACUGCCAAUGCCGGUCCCAGGCCCAGAUAAAAGUGGAGGGGGCGG [A29G G34A], the self-cleavage amounted to 0.13.
As for CCGCCUAACACUGCCAAUGCCGGUCCCAGGCCCUGAUAAAAGUGGAGGGGGCGG [A29G G34U], the figure is 0.05; as for CCGCCUAACACUGCCAAUGCCGAUCCCAGGCCCGGAUAAAAGUGGAGGGGGCGG [A29G G23A], 0.07; as for CCGCCUAACACUGCCAAUGCCGCUCCCAGGCCCGGAUAAAAGUGGAGGGGGCGG [A29G G23C], 0.04.
Take CCGCCUAACACUGCCAAUGCCGUUCCCAGGCCCGGAUAAAAGUGGAGGGGGCGG [A29G G23U]: the self-cleavage came out at 0.05.
As for CCGCCUAACACUUCCAAUGCCGGUCCCAGGCCCGGAUAAAAGUGGAGGGGGCGG [A29G G13U], the figure is 0.03.
Consider CCGCCUAACACUCCCAAUGCCGGUCCCAGGCCCGGAUAAAAGUGGAGGGGGCGG [A29G G13C], for which the self-cleavage worked out at 0.01.
As for CCGCCUAACACUACCAAUGCCGGUCCCAGGCCCGGAUAAAAGUGGAGGGGGCGG [A29G G13A], the self-cleavage was 0.04.

These data come from the RNAGym collection of RNA variant scans (doi:10.1002/anie.201605470).
